Consider three compounds from ChEMBL document CHEMBL1140724, “Identification of human intestinal carboxylesterase as the primary enzyme for activation of a doxazolidine carbamate prodrug” (J Med Chem, 2008).

Test [1] is described as follows: Growth inhibition of human N-HepG2 cells. In kind it is functional, cell-based.
The nature of test [2]: Growth inhibition of human U373MG cells containing U373IRES plasmid after 1 hr. In kind it is functional, cell-based, U-373MG ATCC. The note with it: U373 MG. The procedure, abridged: (§1)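 U373MG glioblastoma cells (vector U373IRES, hCE1-overexpressing UhCE1, or hiCE-overexpressing UhiCE) were cultured in DMEM with 10% fetal calf serum and no antibiotics. They were exposed to graded prodrug for 1 h. Growth inhibition was measured as IC50, with points as mean ± standard deviation of six measurements.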

Test [3] in a line: Growth inhibition of […] human MCF7/Adr cells after 24 hrs in presence of N-Hep G2 lysate relative to pentyl PABC-Doxorubicin. In kind it is functional, NCI/ADR-RES.
Test [4] relates to MCF7. The test is described as follows: Growth inhibition of doxorubicin-sensitive human MCF7 cells after 24 hrs in presence of human intestinal carboxylesterase relative to pentyl PABC-Doxorubicin. In kind it is functional.
The species entered for a further test is Homo sapiens. The test is described as follows: Hydrolysing activity of human recombinant intestinal carboxylesterase. The method, boiled down: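 Recombinant baculovirus-expressed hiCE (26 µg/mL) was incubated with 50 µM prodrug in 5% DMSO with FBS/RPMI/PBS pH 7.4. Timed aliquots were quenched in equal-volume ethanol, held at -20 °C overnight and centrifuged. 1 unit = 1 µM Dox per hour; specific activity is per mg protein.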

The test system of test [5] is MCF7. Description: Growth inhibition of doxorubicin-sensitive human MCF7 cells after 24 hrs in presence of human intestinal carboxylesterase. In kind it is functional, cell-based. The note with it: MCF7, 24 h. The method, boiled down:
(§2)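 MCF-7 or MCF-7/Adr cells in RPMI 1640 with 10% fetal calf serum were seeded and left overnight to adhere. Medium was then replaced with complete medium holding prodrug in DMSO (1% final), alone or with additive: recombinant hiCE 250 ng/mL, hCE1 2.5 µg/mL, pig liver esterase 30 µg/mL, or N-Hep G2 lysate 83.5 µg protein/mL. Exposure was 24 h, then fresh medium.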

The test system of test [6] is MCF7. Description: Growth inhibition of doxorubicin-sensitive human MCF7 cells after 24 hrs in presence of pig liver esterase. Type of test: functional, cell-based. The settings on record: MCF7, 24 h. The method, boiled down:
as §2

A short description of test [7]: Growth inhibition of rat H9c2(2-1) cells. In kind it is functional.
The nature of test [8]: Growth inhibition of human U373MG cells containing UhiCE expressing plasmid after 1 hr relative to pentyl PABC-Doxorubicin. In kind it is functional, U-373MG ATCC. The procedure, abridged:
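UhiCE cells were preincubated 2 h with 10 µM benzil, a membrane-permeable CE inhibitor, before 1 h prodrug exposure. IC50 was compared with prodrug alone, using means of six measurements.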

A short description of test [9]: Growth inhibition of human U373MG cells containing UhCE1 expressing plasmid after 1 hr. Type of test: functional, cell-based, U-373MG ATCC. The settings on record: U373 MG. The method, boiled down: as §1
The test system of test [10] is MCF7. Description: Growth inhibition of doxorubicin-sensitive human MCF7 cells after 24 hrs in presence of N-Hep G2 lysate. Type of test: functional, cell-based. The settings on record: MCF7, 24 h. The procedure, abridged: as §2
Test [11] concerns MCF7. The test is described as follows: Growth inhibition of doxorubicin-sensitive human MCF7 cells after 24 hrs in presence of N-Hep G2 lysate relative to pentyl PABC-Doxorubicin. In kind it is functional.
Test [12] can be described thus: Growth inhibition of human U373IRES cells after 1 hr. In kind it is functional, U-373MG ATCC. The method, boiled down:
as §1

The subject of a further test is HepG2. Description: Growth inhibition of human HepG2 cells. Type of test: functional, cell-based.
Test [13] is described as follows: Growth inhibition of doxorubicin-resistant human MCF7/Adr cells after 24 hrs. Type of test: functional, cell-based. The settings on record: NCI/ADR-RES. The procedure, abridged: as §2
Test [14] can be described thus: Growth inhibition of […] human MCF7/Adr cells after 24 hrs in presence of human intestinal carboxylesterase relative to pentyl PABC-Doxorubicin. Type of test: functional, NCI/ADR-RES.
In test [15] the test system is MCF7. Description: Growth inhibition of doxorubicin-sensitive human MCF7 cells after 24 hrs in presence of pig liver esterase relative to pentyl PABC-Doxorubicin. In kind it is functional.
A further test has as its system SK-HEP1. Description: Growth inhibition of human SK-HEP-1 cells. Type of test: functional, cell-based.
Test [16] can be described thus: Growth inhibition of human MCF7/Adr cells. In kind it is functional, cell-based. The note with it: NCI/ADR-RES.
Test [17] is described as follows: Growth inhibition of […] human MCF7/Adr cells after 24 hrs in presence of human intestinal carboxylesterase. Type of test: functional, cell-based. The settings on record: NCI/ADR-RES. The procedure, abridged:
as §2

For test [18], the system named is MCF7. The test is described as follows: Growth inhibition of human MCF7 cells. In kind it is functional, cell-based.
A further test is filed under the species Sus scrofa. The test is described as follows: Hydrolysing activity of pig liver esterase assessed as doxorubicin production.
The subject of test [19] is MCF7. Description: (§3) Growth inhibition of doxorubicin-sensitive human MCF7 cells after 24 hrs. Type of test: functional. The procedure, abridged:
as §2

The nature of test [20]: Growth inhibition of doxorubicin-resistant human MCF7/Adr cells after 24 hrs in presence of human intestinal carboxylesterase. Type of test: functional, NCI/ADR-RES. The method, boiled down: as §2
A short description of test [21]: Growth inhibition of […] human MCF7/Adr cells after 24 hrs in presence of N-Hep G2 lysate. Type of test: functional, cell-based. The note with it: NCI/ADR-RES. The method, boiled down:
as §2

Test [22] deals with MCF7. Described as §3. In kind it is functional, cell-based. The note with it: MCF7, 24 h. The method, boiled down:
as §2

Test [23] is described as follows: Growth inhibition of human U373MG cells containing UhiCE expressing plasmid after 1 hr. Type of test: functional, cell-based, U-373MG ATCC. The settings on record: U373 MG. The method, boiled down:
as §1

A short description of test [24]: Growth inhibition of […] human MCF7/Adr cells after 24 hrs in presence of human carboxylesterase 1 relative to pentyl PABC-Doxorubicin. Type of test: functional, NCI/ADR-RES.
Test [25] in a line: Growth inhibition of human MCF7/Adr cells after 24 hrs in presence of human carboxylesterase 1. The settings on record: NCI/ADR-RES.
The test system of test [26] is MCF7. The test is described as follows: Growth inhibition of doxorubicin-sensitive human MCF7 cells after 24 hrs in presence of human carboxylesterase 1. The settings on record: MCF7, 24 h. In kind it is functional, cell-based. The method, boiled down:
as §2

The subject of test [27] is MCF7. Description: Growth inhibition of doxorubicin-sensitive human MCF7 cells after 24 hrs in presence of human carboxylesterase 1 relative to pentyl PABC-Doxorubicin. In kind it is functional.

The IC50 is the concentration needed to halve the response being measured. For `CCCCCOC(=O)Nc1ccc(COC(=O)N2CO[C@@H]3[C@H](C)O[C@H](O[C@H]4C[C@](O)(C(=O)CO)Cc5c(O)c6c(c(O)c54)C(=O)c4c(OC)cccc4C6=O)C[C@@H]32)cc1`, the concentration for half-maximal inhibition (IC50) in test [1] is 20 nM; in test [2], greater than 1000 nM; with MCF7 [5], 15.8 nM; in the test on MCF7 [6], 3.98 nM; in test [7] it was 631 nM; in test [9] it was greater than 1000 nM. In addition, the IC50 was 251 nM in the test on MCF7 [10]; 50.1 nM in the test on HepG2; greater than 1000 nM in test [13]; 1000 nM in the test with SK-HEP1; 316 nM in test [16]; 12.6 nM in test [17]. Further, the figures for the IC50 (in the test on MCF7 [18]; in test [21]; in the test on MCF7 [22]) were 2510 nM, 158 nM and greater than 1000 nM, respectively. For the same compound, the Fold change was greater than 6 in test [3]; greater than 63 in the test with MCF7 [4]; greater than 20 in test [8]; greater than 4 with MCF7 [11]; 1 in test [12]; greater than 79 in test [14]. In addition, the Fold change in the test with MCF7 [15] is greater than 100; in the test on MCF7 [19] it was 1; in test [20] it was greater than 79. The results for the Activity in the test listed under Homo sapiens and in the test listed under Sus scrofa were 0.065 µM/h and 47 µM/h, respectively.
As to `COc1cccc2c1C(=O)c1c(O)c3c(c(O)c1C2=O)C[C@@](O)(C(=O)CO)C[C@@H]3OC1C[C@H](N)[C@H](O)[C@H](C)O1` (single isomer, unassigned) [DOXORUBICIN], the IC50 is 158 nM in [2], 158 nM in [9] and 200 nM in [23].
With `O=S(=O)(Nc1ccc(NS(=O)(=O)c2ccc(Cl)cc2)cc1)c1ccc(Cl)cc1`, the Fold change (in test [24]; in the test on MCF7 [27]) was greater than 1 in each case. Also, the IC50 was 794 nM in test [25], 1000 nM with MCF7 [26], greater than 1000 nM in test [13] and greater than 1000 nM in the test on MCF7 [22].
